# Reference: paper PMC7689742 (Clinical Pharmacology and Therapeutics, 2020)
# Several values for one entry are separate records, joined by “and”; a condition that tells them apart may be missing. Equal entries are not always repeated. Where two headings read alike, the source gives them in different places.
# What was measured:
# [1] = 1:1 complex with HP‐β‐CD; cited from earlier work
# [2] = Determination of the binding constant; format: physicochemical; conditions: for k complex (M^−1) / k complex: 1:1 complex with HP‐β‐CD, source Internal data
# [3] = GastroPlus dog model
# [4] = Itraconazole clinical DDI study, fenebrutinib PK in healthy subjects; format: in vivo, human
# How it was run: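 Single oral 100 mg test-compound dose on Day 1; after a 3-day washout, inhibitor 200 mg oral solution once daily Days 4–9, with co-dosed 100 mg test compound Day 10 and one more inhibitor dose Day 11. Overnight fast, 240 mL water, food withheld 4 h post-dose. Plasma sampled predose to 48 h on Days 1 and 10. Mixed-model least-squares means, 90% CI of difference.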
# [5] = Pharmacokinetic study in pentagastrin‐pretreated dogs with or without HP‐β‐CD; format: in vivo, dog; conditions: for AUC 0‐∞ / Fenebrutinib recovered in feces / Cmax / Tmax: 100 mg tablets; for Cmax / Tmax: male, beagle, dog, plasma, po, 100 mg
# How it was run: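 Fasted male beagles got intramuscular pentagastrin at 6 µg/kg about 30 min before dosing. They then had oral gavage of pH 2 water (control) or HP-β-CD in pH 2 water (0.8, 2 or 8 g total), each plus water to 250 mL, followed by two 50 mg tablets (n = 4/group). Plasma was sampled 5 min–24 h and assayed by LC-MS/MS (LLOQ 1.02 ng/mL). Cumulative fecal recovery was measured. Groups were compared by one-way ANOVA with Bonferroni's test.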
# [6] = Physiochemical properties used for fenebrutinib
# [7] = Determination of the binding constant; format: physicochemical; conditions: aqueous, 48 hours, ambient
# How it was run: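 Excess test compound was added to sealed glass vials of aqueous α-cyclodextrin or HP-β-CD at several concentrations. Vials were shaken 48 h at ambient conditions to equilibrate, then centrifuge-filtered to remove solids. Dissolved compound was quantified by HPLC with diode array detection. k_complex = [complex]/([intrinsic solubility]·[free cyclodextrin]).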
# [8] = GastroPlus human model; conditions: for clearance: both, human, plasma, oral
# [9] = tested on: MDCK cell monolayer; assay: Permeability across an MDCK cell monolayer; format: in vitro ADME, canine; conditions: HP‐β‐CD:fenebrutinib molar ratio 1.56 (266 mg HP‐β‐CD)
# How it was run: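 MDCK cells with canine Mdr1 knocked out by CRISPR-Cas9 were grown 5 days on 1 µm pore polyester inserts. Monolayers were equilibrated 20 min at 37°C in HBSS with 10 mM Hepes, pH 7.4. Donor held 20 µM test compound, 50 µM lucifer yellow and 0–20% w/v HP-β-CD. Apical-to-basolateral receivers were sampled at 30, 60 and 90 min. Quantitation was by LC-MS/MS; Papp = (dQ/dt)/(A·C0).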
# [10] = dog model, from intravenous PK data
# [11] = both, human, plasma, po, 100 mg
# [12] = two‐compartment model fit to control group
compound,measurement,setting,value
C[C@H]1O[C@@H](O[C@H]2[C@@H](O)C[C@H](O[C@H]3[C@@H](O)C[C@H](O[C@H]4CC[C@@]5(C)[C@H](CC[C@@H]6[C@@H]5C[C@@H](O)[C@]5(C)[C@@H](C7=CC(=O)OC7)CC[C@]65O)C4)O[C@@H]3C)O[C@@H]2C)C[C@H](O)[C@@H]1O [Digoxin],k complex (M^−1),[1],"6,800 M^−1"
Clc1ccc(COC(Cn2ccnc2)c2ccc(Cl)cc2Cl)c(Cl)c1 (stereo not drawn) [Miconazole],k complex,[1],260 M⁻¹
O=C(O)c1cc(-c2ccc(F)cc2F)ccc1O [Diflunisal],k complex (M^−1),[2],"1,600 M^−1"
CCn1cc(C(=O)O)c(=O)c2cc(F)c(N3CCNCC3)cc21 [Norfloxacin],k complex,[2],5 M⁻¹
C[C@H]1CN(C2COC2)CCN1c1ccc(Nc2cc(-c3ccnc(N4CCn5c(cc6c5CC(C)(C)C6)C4=O)c3CO)cn(C)c2=O)nc1 [Fenebrutinib],transfer rate constant from the central to peripheral compartment,[3]; [10],0.08 h⁻¹
same,transfer rate constant from the peripheral to central compartment,[3]; [10],0.2 h⁻¹
same,clearance,"[3]; dog, plasma, iv",6 mL/min/kg
same,k complex (M^−1),[2],"200,000 M^−1"
same,k complex with HP‐β‐CD,"[2]; aqueous, 48 hours, ambient",2 × 10^5 M^−1 and ~ 2 × 10^5 M^−1
same,AUC0–24h,"[4]; 100 mg fenebrutinib oral alone, healthy subjects",1.11 ± 0.359 µg/h/mL
same,AUC0–24h,[4]; 100 mg fenebrutinib with 200 mg itraconazole oral solution (steady state),2.45 ± 0.588 µg/h/mL
same,Cmax,[4]; [11],221 ± 82.5 ng/mL
same,Tmax,[4]; [11],1.56 ± 0.629 h
same,half-life,[4]; [11],8.26 ± 2.33 h
same,AUC 0‐∞,[5]; HP‐β‐CD 0 g,28.9 ± 6.98 µg/h/mL
same,Fenebrutinib recovered in feces,[5]; HP‐β‐CD 0 g,3.48 ± 0.681 mg
same,AUC 0‐∞,[5]; HP‐β‐CD 0.8 g,17.4 ± 6.92 µg/h/mL
same,Fenebrutinib recovered in feces,[5]; HP‐β‐CD 0.8 g,11.2 ± 2.39 mg
same,AUC 0‐∞,[5]; HP‐β‐CD 2 g,8.38 ± 1.94 µg/h/mL
same,Fenebrutinib recovered in feces,[5]; HP‐β‐CD 2 g,15.6 ± 8.99 mg
same,AUC 0‐∞,[5]; HP‐β‐CD 8 g,4.46 ± 2.07 µg/h/mL
same,Fenebrutinib recovered in feces,[5]; HP‐β‐CD 8 g,22.7 ± 7.76 mg
same,increase of recovery in feces vs control,[5]; HP‐β‐CD 0.8 g,~3 fold
same,AUC decrease vs control,[5]; HP‐β‐CD 2 g,~3.5 fold
same,Cmax decrease vs control,[5]; HP‐β‐CD 2 g,~3.5 fold
same,increase of recovery in feces vs control,[5]; HP‐β‐CD 2 g,~4.5 fold
same,AUC decrease vs control,[5]; HP‐β‐CD 8 g,about 7 fold
same,increase of recovery in feces vs control,[5]; HP‐β‐CD 8 g,about 6.5 fold
same,Cmax,[5]; HP‐β‐CD 0 g,3940 ± 225 ng/mL
same,Cmax,[5]; HP‐β‐CD 0.8 g,2090 ± 243 ng/mL
same,Cmax,[5]; HP‐β‐CD 2 g,1110 ± 142 ng/mL
same,Cmax,[5]; HP‐β‐CD 8 g,447 ± 204 ng/mL
same,Tmax,[5]; HP‐β‐CD 0 g,0.875 ± 0.25 h
same,Tmax,[5]; HP‐β‐CD 0.8 g,1.38 ± 1.11 h
same,Tmax,[5]; HP‐β‐CD 2 g,2 ± 1.15 h
same,Tmax,[5]; HP‐β‐CD 8 g,3 h
same,particle size distribution median diameter (D50),[6],12 µm
same,solubility,[6]; pH 2.3,36000 µg/mL
same,solubility,"[6]; pH 6.5, fassif",9 µg/mL
same,solubility,"[6]; pH 7.8, aqueous buffer",0.1 µg/mL
same,k complex with α‐CD,[7],"4,000 M^−1"
same,clearance,[8],19.2 mL/min/kg
same,clearance,[8]; 100 mg,35 mL/min/kg
same,reduction of systemic clearance in the presence of itraconazole,[8]; residual method on elimination phases,approximately 45%
same,transfer rate constant from the central to peripheral compartment,[8]; [12],0.5 h⁻¹
same,transfer rate constant from the peripheral to central compartment,[8]; [12],0.19 h⁻¹
same,reduction in P app,[9],~2 fold
CC(=O)Nc1nnc(S(N)(=O)=O)s1 [Acetazolamide],k complex,[1],85 M⁻¹
CN1C(=O)CN=C(c2ccccc2F)c2cc([N+](=O)[O-])ccc21 [Flunitrazepam],k complex (M^−1),[1],"1,100 M^−1"
C[C@]12C=CC(=O)C=C1CC[C@@H]1[C@@H]2[C@@H](O)C[C@@]2(C)[C@H]1CC[C@]2(O)C(=O)CO [Prednisolone],k complex,[1],958 M⁻¹
COc1ccc2cc([C@H](C)C(=O)O)ccc2c1 [Naproxen],k complex,[1],780 M⁻¹
CS(=O)(=O)c1ccc(C2=C(c3ccccc3)C(=O)OC2)cc1 [Rofecoxib],k complex,[2],190 M⁻¹
CC[C@@]1(O)C(=O)OCc2c1cc1n(c2=O)Cc2cc3ccccc3nc2-1 [Camptothecin],k complex,[1],184 M⁻¹
Nc1ccc(S(=O)(=O)Nc2nccs2)cc1 [Sulfathiazole],k complex,[2],450 M⁻¹
C[C@]12CC[C@@H]3c4ccc(O)cc4CC[C@H]3[C@@H]1CC[C@@H]2O [Estradiol],k complex (M^−1),[1],"38,600 M^−1"
Cc1cc(NS(=O)(=O)c2ccc(N)cc2)no1 [Sulfamethoxazole],k complex,[1],360 M⁻¹
Cc1nnc2n1-c1ccc(Cl)cc1C(c1ccccc1Cl)=NC2 [Triazolam],k complex,[1],200 M⁻¹
C[C@]12CCC(=O)C=C1CC[C@@H]1[C@@H]2[C@@H](O)C[C@@]2(C)[C@H]1CC[C@]2(O)C(=O)CO [Hydrocortisone],k complex (M^−1),[1],"1,900 M^−1"
Cc1nnc2n1-c1ccc(Cl)cc1C(c1ccccc1)=NC2 [Alprazolam],k complex,[1],250 M⁻¹
CC/C(=C(/CC)c1ccc(O)cc1)c1ccc(O)cc1 [Diethylstilbestrol],k complex (M^−1),[1],"59,200 M^−1"
Cc1ccc(-c2cc(C(F)(F)F)nn2-c2ccc(S(N)(=O)=O)cc2)cc1 [Celecoxib],k complex (M^−1),[2],"3,000 M^−1"
Clc1ccc(COC(Cn2ccnc2)c2ccc(Cl)cc2Cl)cc1 (stereo not drawn) [Econazole],k complex,[1],180 M⁻¹
CN1C(=O)CN=C(c2ccccc2)c2cc(Cl)ccc21 [Diazepam],k complex,[1],184 M⁻¹
